In brackets after ≈: the same amount, converted by molar mass. Activity calls are given as the source filed them. The calls are words filed in the database; no cut-off is given here.
Experiments:
A549 = experiment: Antiproliferative activity against human A549 cells expressing FASN assessed as reduction in cell viability after 72 hrs by MTS assay; format: functional, cell-based; conditions: A549, 72 h
Outline: (§1)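 ATCC-sourced cells. H1299, H1650, H1703 and PC-9 were grown in RPMI 1640 with 10% FBS. A549 was grown in high-glucose DMEM with 10% FBS and 1 mM pyruvate. SAEC was grown in BEGM. Cells were seeded at 3 × 10^3 per well (H1650 3.5 × 10^3) and left to attach overnight. Serial dilutions from DMSO stocks were added, 0.1% DMSO final, for 72 h at 37 °C, 5% CO2. Medium was replaced, MTS added, and A490 read after 2 h. IC50 was taken from % viability versus log concentration, 3 experiments.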

[1] = Kinetic solubility of the compound in universal buffer at pH 7.4 measured at 25 degC after 24 hrs by UV/Visible spectroscopic analysis; format: physicochemical; conditions: read-out: Kinetic_solubility
[2] = Cytotoxicity against human SAE cells lacking FASN expression assessed as reduction in cell viability after 72 hrs by MTS assay; format: cell-based; outline: as §1
[3] = target: Fatty acid synthase (Homo sapiens) (UniProt P49327); experiment: Inhibition of FASN in human NCI-H1703 cells expressing FASN assessed as disruption of AKT/FASN positive feedback loop by measuring decrease in FASN expression at 1 uM after 48 hrs by Western immunoblot based densitometric assay relative to control; format: cell-based
Fatty acid synthase (Homo sapiens), sequence (P49327 whole entry, looked up): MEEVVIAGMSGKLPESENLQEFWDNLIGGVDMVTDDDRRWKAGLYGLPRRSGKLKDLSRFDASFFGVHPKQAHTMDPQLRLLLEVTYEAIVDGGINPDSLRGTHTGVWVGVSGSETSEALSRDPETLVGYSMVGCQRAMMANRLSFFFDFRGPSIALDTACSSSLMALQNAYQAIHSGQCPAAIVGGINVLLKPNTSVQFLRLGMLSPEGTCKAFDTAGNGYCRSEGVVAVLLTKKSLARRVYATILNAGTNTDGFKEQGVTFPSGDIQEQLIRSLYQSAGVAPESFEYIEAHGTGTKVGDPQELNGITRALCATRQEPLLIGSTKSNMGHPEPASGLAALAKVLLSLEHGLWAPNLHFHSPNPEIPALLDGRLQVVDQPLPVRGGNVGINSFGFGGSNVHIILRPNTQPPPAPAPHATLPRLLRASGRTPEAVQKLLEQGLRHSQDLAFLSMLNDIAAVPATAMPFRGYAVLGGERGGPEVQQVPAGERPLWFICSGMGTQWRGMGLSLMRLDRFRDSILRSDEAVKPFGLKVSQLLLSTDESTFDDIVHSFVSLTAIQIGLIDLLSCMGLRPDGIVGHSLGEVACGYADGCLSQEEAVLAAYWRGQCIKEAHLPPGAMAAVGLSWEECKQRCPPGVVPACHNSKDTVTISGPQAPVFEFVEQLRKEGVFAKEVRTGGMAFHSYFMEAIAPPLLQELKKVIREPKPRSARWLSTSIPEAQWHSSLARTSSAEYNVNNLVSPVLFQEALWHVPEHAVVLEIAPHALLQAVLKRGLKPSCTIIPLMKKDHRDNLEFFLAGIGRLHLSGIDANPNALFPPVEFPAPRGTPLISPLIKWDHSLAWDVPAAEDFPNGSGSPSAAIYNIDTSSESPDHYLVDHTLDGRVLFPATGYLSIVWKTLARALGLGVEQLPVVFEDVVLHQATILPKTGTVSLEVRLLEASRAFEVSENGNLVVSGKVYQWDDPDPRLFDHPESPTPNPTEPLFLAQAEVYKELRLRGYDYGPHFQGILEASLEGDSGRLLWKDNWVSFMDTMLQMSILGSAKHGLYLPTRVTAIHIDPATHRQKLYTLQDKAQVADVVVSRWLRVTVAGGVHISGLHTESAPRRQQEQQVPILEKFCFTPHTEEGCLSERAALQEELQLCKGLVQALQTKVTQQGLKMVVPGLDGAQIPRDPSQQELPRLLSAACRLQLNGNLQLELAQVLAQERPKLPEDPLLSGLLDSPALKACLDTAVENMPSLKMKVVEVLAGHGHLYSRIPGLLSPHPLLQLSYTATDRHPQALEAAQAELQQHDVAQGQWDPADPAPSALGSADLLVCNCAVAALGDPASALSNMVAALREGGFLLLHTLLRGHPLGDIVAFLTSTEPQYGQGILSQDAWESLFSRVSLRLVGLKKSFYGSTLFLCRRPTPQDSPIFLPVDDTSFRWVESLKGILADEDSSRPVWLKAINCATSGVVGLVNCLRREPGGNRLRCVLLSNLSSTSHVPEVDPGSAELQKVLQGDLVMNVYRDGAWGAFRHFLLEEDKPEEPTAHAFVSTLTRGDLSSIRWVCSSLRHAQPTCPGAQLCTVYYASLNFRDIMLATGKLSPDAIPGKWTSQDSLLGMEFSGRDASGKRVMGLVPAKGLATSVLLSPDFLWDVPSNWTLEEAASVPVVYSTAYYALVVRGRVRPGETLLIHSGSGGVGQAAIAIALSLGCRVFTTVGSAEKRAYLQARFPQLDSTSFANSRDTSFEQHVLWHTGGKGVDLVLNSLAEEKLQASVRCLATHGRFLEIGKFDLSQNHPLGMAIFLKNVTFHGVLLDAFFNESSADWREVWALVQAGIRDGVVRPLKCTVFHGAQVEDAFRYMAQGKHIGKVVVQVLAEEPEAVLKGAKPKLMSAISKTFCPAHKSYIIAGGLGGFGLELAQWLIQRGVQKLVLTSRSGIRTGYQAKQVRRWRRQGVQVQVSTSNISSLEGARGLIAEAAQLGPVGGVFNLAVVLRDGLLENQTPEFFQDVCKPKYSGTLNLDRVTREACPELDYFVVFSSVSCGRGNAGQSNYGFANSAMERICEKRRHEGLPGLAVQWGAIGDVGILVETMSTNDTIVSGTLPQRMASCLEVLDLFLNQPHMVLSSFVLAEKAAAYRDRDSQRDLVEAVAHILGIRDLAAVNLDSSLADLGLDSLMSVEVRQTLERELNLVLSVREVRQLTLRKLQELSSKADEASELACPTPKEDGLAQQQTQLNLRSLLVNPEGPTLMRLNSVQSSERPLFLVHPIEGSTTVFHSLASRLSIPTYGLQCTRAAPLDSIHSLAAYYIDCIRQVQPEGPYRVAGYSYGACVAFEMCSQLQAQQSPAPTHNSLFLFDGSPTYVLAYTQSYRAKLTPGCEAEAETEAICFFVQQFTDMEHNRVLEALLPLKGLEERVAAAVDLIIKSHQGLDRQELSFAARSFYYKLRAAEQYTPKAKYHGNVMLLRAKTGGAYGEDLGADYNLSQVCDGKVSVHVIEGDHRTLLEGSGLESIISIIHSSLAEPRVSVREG
Outline: (§2)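 PC-9 or H1703 cells were seeded at 8 × 10^5 per 100 mm dish and treated for 48 h at 1 or 5 µM (or 5, 50 and 100 µM). RIPA lysates were BCA-quantified and run on 8% SDS-PAGE, then transferred to PVDF. Blots were probed for FASN, AKT, phospho-AKT S473 and GAPDH and detected by ECL. Bands were quantified by densitometry and normalised to vehicle control.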

PC-9 = experiment: Antiproliferative activity against human PC9 cells harboring FASN expression and EGFR delE746-A750 mutant assessed as reduction in cell viability after 72 hrs by MTS assay; format: functional, cell-based; conditions: PC-9, 72 h; outline: as §1
[4] = target: Fatty acid synthase (Homo sapiens) (UniProt P49327); experiment: (§3) Inhibition of FASN in human PC9 cells harboring FASN expression and EGFR delE746-A750 mutant assessed as disruption of AKT/FASN positive feedback loop by measuring reduction in AKT expression at 5 uM after 48 hrs by Western immunoblot based densitometric assay relative to control; format: cell-based; outline: as §2
[5] = Ratio of compound kinetic solubility to [1,1'-Biphenyl]-4,4'-diyl bis(3,4,5-trihydroxybenzoate)] kinetic solubility in universal buffer at pH 7.4 measured at 25 degC after 24 hrs by UV/Visible spectroscopic analysis; format: physicochemical; conditions: pH 7.4, 24 h
[6] = target: Fatty acid synthase (Homo sapiens) (UniProt P49327); experiment: Inhibition of FASN in human NCI-H1703 cells expressing FASN assessed as disruption of AKT/FASN positive feedback loop by measuring decrease in FASN expression at 1 uM after 48 hrs in presence of exogenous lipid concentrate by Western immunoblot based densitometric assay relative to control; format: cell-based
Outline: (§4)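 PC-9 (2 µM) or H1703 (1 µM) cells were treated with compound, with or without lipid concentrate (1% v/v per figure legend), for 48 h. Cells were lysed in RIPA buffer and lysates run on SDS-PAGE western blots for FASN, AKT, phospho-AKT S473 and GAPDH. Bands were quantified by densitometry and normalised to untreated control.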

[7] = target: Fatty acid synthase (Homo sapiens) (UniProt P49327); experiment: as §3, with “measuring ratio of phosphoAKT/AKT” for “measuring reduction in AKT”, “at 2” for “at 5”, “hrs in presence of exogenous lipid concentrate” for “hrs”; format: cell-based; outline: as §4
[8] = target: Fatty acid synthase (Homo sapiens) (UniProt P49327); experiment: Inhibition of FASN in human NCI-H1703 cells expressing FASN assessed as disruption of AKT/FASN positive feedback loop by measuring decrease in ratio of phosphoAKT/AKT expression at 1 uM after 48 hrs by Western immunoblot based densitometric assay relative to control; format: cell-based; outline: as §2
NCI-H1703 = experiment: Induction of apoptosis in human NCI-H1703 cells expressing FASN assessed as increase in late apoptotic cells at 5 uM after 72 hrs by Annexin-V FITC/PI staining-based flow cytometry; format: functional, cell-based
[9] = target: Fatty acid synthase (Homo sapiens) (UniProt P49327); experiment: Inhibition of full length human FASN transfected in HeLa cell lysates at 10 uM using acetyl Co-A/malonyl Co-A as substrate preincubated with enzyme for 2 hrs followed by substrate addition measured after 10 mins in presence of NADPH by microplate reader analysis; format: subcellular; conditions: Lysate
Outline: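 Human FASN was made by in vitro translation from a FASN plasmid. Lysate was diluted 3:7 in 100 mM potassium phosphate, pH 6.5, 1 mM EDTA. It was preincubated with compound (10 µM final) for 2 h at 37 °C. Buffer containing acetyl-CoA (55 µM) and NADPH (330 µM) was added, then the reaction was started with malonyl-CoA (500 µM stock). A340 was read at 0 and 10 min; triplicates.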

[10] = target: Fatty acid synthase (Homo sapiens) (UniProt P49327); experiment: Inhibition of FASN in human PC9 cells harboring FASN expression and EGFR delE746-A750 mutant assessed as disruption of AKT/FASN positive feedback loop by measuring reduction in phosphorylated AKT expression at 5 uM after 48 hrs by Western immunoblot based densitometric assay relative to control; format: cell-based; outline: as §2
[11] = target: Fatty acid synthase (Homo sapiens) (UniProt P49327); experiment: Inhibition of FASN in human PC9 cells harboring FASN expression and EGFR delE746-A750 mutant assessed as disruption of AKT/FASN positive feedback loop by measuring reduction in AKT expression at 1 uM after 48 hrs by Western immunoblot based densitometric assay relative to control; format: cell-based; outline: as §2
[12] = Selectivity index, ratio of IC50 for human SAE cells lacking FASN expression to IC50 for human A549 cells expressing FASN
Outline: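 The ratio IC50(SAEC)/IC50(NSCLC line) was calculated from 72 h MTS viability IC50 values.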

[13] = Selectivity index, ratio of IC50 for human SAE cells lacking FASN expression to IC50 for human NCI-H1703 cells expressing FASN
Outline: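 Index is the SAEC IC50 divided by the IC50 in the FASN-expressing NSCLC line. IC50s came from MTS viability after 72 h exposure at 37 °C, 5% CO2, DMSO 0.1% v/v. Absorbance was read at 490 nm after 2 h. The fit was % viability against log concentration, with 4 technical repeats and 3 independent experiments. NSCLC lines were grown in RPMI/10% FBS; SAEC in BEGM.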

[14] = target: Fatty acid synthase (Homo sapiens) (UniProt P49327); experiment: Inhibition of FASN in human PC9 cells harboring FASN expression and EGFR delE746-A750 mutant assessed as disruption of AKT/FASN positive feedback loop by measuring decrease in ratio of phosphoAKT/AKT expression at 2 uM after 48 hrs by Western immunoblot based densitometric assay relative to control; format: cell-based; outline: as §4
[15] = target: Fatty acid synthase (Homo sapiens) (UniProt P49327); experiment: Inhibition of FASN in human PC9 cells harboring FASN expression and EGFR delE746-A750 mutant assessed as disruption of AKT/FASN positive feedback loop by measuring decrease in FASN expression at 1 uM after 48 hrs by Western immunoblot based densitometric assay relative to control; format: cell-based; outline: as §2
[16] = target: Fatty acid synthase (Homo sapiens) (UniProt P49327); experiment: Inhibition of FASN in human NCI-H1703 cells expressing FASN assessed as disruption of AKT/FASN positive feedback loop by measuring decrease in AKT expression at 1 uM after 48 hrs by Western immunoblot based densitometric assay relative to control; format: cell-based; outline: as §2

SMILES | IC50 (A549) | solubility kinetic at 24 h [1] | IC50 [2] | Ratio [3] | IC50 (PC-9) | Ratio [4] | Ratio [5] | Ratio [6] | Ratio [7] | Ratio [8] | Activity (NCI-H1703) | inhibition [9] | Ratio [10] | Ratio [11] | Ratio IC50 [12] | Ratio IC50 [13] | Ratio [14] | Ratio [15] | Ratio [16]
O=C(Oc1ccc(/C=C/c2ccc(OC(=O)c3cc(O)c(O)c(O)c3)cc2)cc1)c1cc(O)c(O)c(O)c1 | 2.1 µM | 2.5 µM (≈ 1.29 µg/mL) | 5 µM | 0.11 to 0.24 | 2.3 µM | 0.18 | 6 to 15 | 0.74 | 0.57 | 0.04 | Active | Active | 0.2 | 1.04 | 2.4 | 5.2 | 0.13 | 0.92 | 0.34
O=C(Oc1ccc(/C=C/c2cccc(OC(=O)c3cc(O)c(O)c(O)c3)c2)cc1)c1cc(O)c(O)c(O)c1 | 2.3 µM | 6 µM (≈ 3.1 µg/mL) | 6.8 µM | 0.38 to 0.39 | 5 µM | 0.12 | 15 | 1.64 | 0.87 | 0.16 | Active | Active | 0.29 | 0.58 | 3 | 5.3 | 0.12 | 0.86 | 0.52

— ChEMBL document CHEMBL4406830, “Galloyl esters of trans-stilbenes are inhibitors of FASN with anticancer activity on non-small cell lung cancer cells” (Eur J Med Chem, 2019)
